Assay results published in ChEMBL document CHEMBL1144782, “Isoindolo[2,1-a]quinoxaline derivatives, novel potent antitumor agents with dual inhibition of tubulin polymerization and topoisomerase I” (2008).
Active and inactive are the calls of the source. The calls are words filed in the database; no cut-off is given here.

How the values were obtained:
[1] = tested on: NCI-H226; test: Antitumor activity against human NCI-H226 cells; assay type: functional
Outline: (§1)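 Run by the NCI in its in vitro disease-oriented screen of about 60 human tumour cell lines. For each line it reports pGI50 (50% net growth inhibition), pTGI (total growth inhibition) and pLC50 (50% net cell death), each as –log molar concentration. Where an effect was not reached within the tested range, the highest tested concentration was used.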

[2] = tested on: NCI-H23; test: Antitumor activity against human NCI-H23 cells; assay type: functional; outline: as §1
[3] = tested on: NCI-H460; test: Antitumor activity against human NCI-H460 cells; assay type: functional; outline: as §1
[4] = tested on: HT-29; test: Antitumor activity against human HT29 cells; assay type: functional; outline: as §1
[5] = tested on: KM12; test: Antitumor activity against human KM12 cells; assay type: functional; outline: as §1
[6] = tested on: SW-620; test: Antitumor activity against human SW620 cells; assay type: functional
Outline: (§2)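 NCI 60-cell-line screen. Parameters were GI50 (50% net growth inhibition), TGI and LC50, each reported as –log molar concentration. Where an effect was not reached within the tested range, the highest tested concentration was used in the calculation.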

[7] = tested on: Jurkat; test: Cell cycle arrest in human Jurkat cells assessed as accumulation at G1 phase at 62.5 nM after 24 hrs by flow cytometry; assay type: functional
Outline: (§3)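 Exponentially growing Jurkat cells (5 × 105) were exposed to compound for 24 h. Cells were then fixed in ice-cold 70% ethanol, lysed with RNase A-containing buffer and stained with propidium iodide. DNA-content histograms from flow cytometry gave G1, S and G2/M fractions.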

[8] = tested on: Jurkat; test: Cell cycle arrest in human Jurkat cells assessed as accumulation at G2/M phase at 62.5 nM after 24 hrs by flow cytometry; assay type: functional; outline: as §3
[9] = tested on: Jurkat; test: Cell cycle arrest in human Jurkat cells assessed as accumulation at S phase at 62.5 nM after 24 hrs by flow cytometry; assay type: functional; outline: as §3
[10] = tested on: Jurkat; test: Cell cycle arrest in human Jurkat cells assessed as accumulation at G2/M phase at 125 nM after 24 hrs by flow cytometry; assay type: functional; outline: as §3
[11] = tested on: SF-295; test: Antitumor activity against human SF295 cells; assay type: functional; outline: as §1
[12] = tested on: U-251; test: Antitumor activity against human U251 cells; assay type: functional; outline: as §2
[13] = tested on: UACC-257; test: Antitumor activity against human UACC257 cells; assay type: functional; outline: as §2
[14] = tested on: UACC-62; test: Antitumor activity against human UACC62 cells; assay type: functional; outline: as §2
[15] = tested on: OVCAR-5; test: Antitumor activity against human OVCAR5 cells; assay type: functional; outline: as §1
[16] = tested on: OVCAR-8; test: Antitumor activity against human OVCAR8 cells; assay type: functional; outline: as §1
[17] = tested on: ACHN; test: Antitumor activity against human ACHN cells; assay type: functional; outline: as §1
[18] = tested on: Jurkat; test: Cell cycle arrest in human Jurkat cells assessed as accumulation at G1 phase at 250 nM after 24 hrs by flow cytometry; assay type: functional; outline: as §3
[19] = tested on: A549; test: Disruption of tubulin network in human A549 cells assessed as disaggregation of microtubules at 5 uM […]; assay type: functional, cell-based
[20] = molecular target: Tubulin (Sus scrofa) (UniProt P02554+P02550); test: Inhibition of pig brain tubulin polymerization at 5 uM
Tubulin (Sus scrofa), sequence (P02550 whole entry, looked up): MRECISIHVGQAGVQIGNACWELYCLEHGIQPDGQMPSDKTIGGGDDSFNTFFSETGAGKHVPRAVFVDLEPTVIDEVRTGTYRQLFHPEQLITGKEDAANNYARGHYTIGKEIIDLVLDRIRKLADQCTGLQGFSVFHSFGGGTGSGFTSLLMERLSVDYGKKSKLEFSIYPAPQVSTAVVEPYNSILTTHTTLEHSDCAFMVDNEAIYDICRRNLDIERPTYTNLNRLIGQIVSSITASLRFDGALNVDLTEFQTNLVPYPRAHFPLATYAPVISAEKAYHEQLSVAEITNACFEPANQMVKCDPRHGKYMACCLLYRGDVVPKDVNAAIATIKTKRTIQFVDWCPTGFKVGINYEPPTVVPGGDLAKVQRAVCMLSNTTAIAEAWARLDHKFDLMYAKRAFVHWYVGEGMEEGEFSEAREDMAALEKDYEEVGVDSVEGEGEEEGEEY
Tubulin (Sus scrofa), sequence (P02554 whole entry, looked up): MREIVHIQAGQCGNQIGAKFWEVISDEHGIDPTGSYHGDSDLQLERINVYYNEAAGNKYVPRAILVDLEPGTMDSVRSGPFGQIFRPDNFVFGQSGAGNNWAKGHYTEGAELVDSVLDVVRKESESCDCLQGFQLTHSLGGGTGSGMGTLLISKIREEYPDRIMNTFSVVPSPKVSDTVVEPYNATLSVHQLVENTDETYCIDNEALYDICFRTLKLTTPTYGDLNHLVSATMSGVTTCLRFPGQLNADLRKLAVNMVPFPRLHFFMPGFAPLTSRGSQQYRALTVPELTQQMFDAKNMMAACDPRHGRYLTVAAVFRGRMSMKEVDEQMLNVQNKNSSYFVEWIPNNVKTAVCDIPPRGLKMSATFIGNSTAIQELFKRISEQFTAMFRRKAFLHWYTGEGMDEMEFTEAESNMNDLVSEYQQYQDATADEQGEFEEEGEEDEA

[21] = tested on: Salmonidae; test: Binding affinity to salmon testes DNA by spectrophotometric titration method
Outline: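 Absorption titration of salmon testes DNA into a constant drug concentration at varying [drug]/[DNA] ratios. ETN buffer (10 mM Tris, 1 mM EDTA, 10 mM NaCl), pH 7.0, 25 °C. Scatchard isotherms were fitted to the McGhee–von Hippel model for intrinsic binding constant and site size.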

[22] = tested on: Jurkat; test: Induction of apoptosis in human Jurkat cells assessed as activation of caspase 3 after 24 hrs by flow cytometry; assay type: functional, cell-based
Outline: (§4)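 Jurkat cells were exposed (500 nM) for 24 h, then harvested and incubated in HBSS with cell-permeable FITC-DEVD-fmk (caspase-3) or FITC-[…]-fmk (caspase-9) for 1 h at 37 °C. After washing, cells were read by flow cytometry on FL-1. Results are fold increase over control.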

[23] = tested on: Jurkat; test: Induction of apoptosis in human Jurkat cells assessed as activation of caspase 9 after 24 hrs by flow cytometry; assay type: functional, cell-based; outline: as §4
[24] = tested on: BT-549; test: Antitumor activity against human BT549 cells; assay type: functional; outline: as §1
[25] = tested on: SF-268; test: Cell viability against human SF268 cells at 10 uM; assay type: functional
[26] = tested on: CCRF-CEM; test: Antitumor activity against human CCRF-CEM cells; assay type: functional; outline: as §1
[27] = tested on: MOLT-4; test: Antitumor activity against human MOLT4 cells; assay type: functional; outline: as §1
[28] = tested on: SR; test: Antitumor activity against human SR cells; assay type: functional; outline: as §2
[29] = tested on: HOP-62; test: Antitumor activity against human HOP62 cells; assay type: functional; outline: as §1
[30] = tested on: TK-10; test: Antitumor activity against human TK10 cells; assay type: functional; outline: as §2
[31] = tested on: Hs-578T; test: Antitumor activity against human HS578T cells; assay type: functional; outline: as §1
[32] = tested on: T47D; test: Antitumor activity against human T47D cells; assay type: functional; outline: as §2
[33] = tested on: MCF7; test: Growth inhibition of human multidrug-resistant MCF7 cells after 72 hrs by MTT assay; assay type: functional; conditions: MCF7, 72 h
Outline: (§5)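 Growth inhibition by MTT after 72 h incubation. Resistant sublines: LoVoDoxo and MCF-7 MDR were kept in 0.1 µg/mL doxorubicin; CEMVbl-100 was selected against vinblastine. GI50 given as mean ± SEM of three independent experiments. Resistance index is resistant-line GI50 over parental GI50.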

[34] = tested on: CCRF-CEM; test: Growth inhibition of human CEM cells after 72 hrs by MTT assay; assay type: functional; outline: as §5
[35] = tested on: CCRF-CEM; test: Growth inhibition of human vinblastine-resistant CEM cells after 72 hrs by MTT assay; assay type: functional; outline: as §5
[36] = read-out: Log LC50 (the source's name) (converted)

COc1ccc2c(c1)[nH]c(=O)c1c3ccccc3cn21
GI50 [1]: 0.0457 µM
LC50 (50% net cell kill) [1]: > 100 µM
TGI ([1]; read-out: pTGI (converted)): 0.525 µM
GI50 [2]: 0.0427 µM
LC50 (50% net cell kill) [2]: > 100 µM
TGI ([2]; read-out: pTGI (converted)): 3.39 µM
GI50 [3]: 0.0347 µM
CC50 [3, 36]: 5.13 µM
TGI ([3]; read-out: pTGI (converted)): 1.12 µM
GI50 [4]: 0.0339 µM
LC50 [4]: > 100 µM
TGI ([4]; read-out: pTGI (converted)): 1.48 µM
GI50 [5]: 0.0331 µM
LC50 (50% net cell death) [5]: 6.03 µM
TGI ([5]; read-out: pTGI (converted)): 1.51 µM
GI50 [6]: 0.0263 µM
CC50 [6, 36]: 4.17 µM
TGI ([6]; read-out: pTGI (converted)): 1.41 µM
Activity [7]: 3.4%
Activity [8]: 43.1%
Activity [9]: 53.5%
Activity [10]: 59.2%
GI50 [11]: 0.0269 µM
CC50 [11, 36]: 4.17 µM
TGI ([11]; read-out: pTGI (converted)): 1.05 µM
GI50 [12]: 0.0437 µM
CC50 [12, 36]: 5.01 µM
TGI ([12]; read-out: pTGI (converted)): 1.51 µM
GI50 [13]: 5.13 µM
LC50 [13]: 74.1 µM
TGI ([13]; read-out: pTGI (converted)): 30.9 µM
GI50 [14]: 0.0741 µM
LC50 [14]: 4.37 µM
TGI ([14]; read-out: pTGI (converted)): 1.91 µM
GI50 [15]: 0.1 µM
LC50 (50% net cell death) [15]: 77.6 µM
TGI ([15]; read-out: pTGI (converted)): 7.94 µM
GI50 [16]: 0.0575 µM
LC50 (50% net cell death) [16]: > 100 µM
TGI ([16]; read-out: pTGI (converted)): 2.34 µM
GI50 [17]: 0.126 µM
LC50 (50% net cell kill) [17]: 4.37 µM
TGI ([17]; read-out: pTGI (converted)): 1.82 µM
Activity [18]: 0.6%
Activity [19]: Active
Activity [20]: Active
K [21]: 2.7 10^5/M
Activity [22]: Active
Activity [23]: Active
GI50 [24]: 0.055 µM
LC50 (50% net cell kill) [24]: 6.31 µM
TGI ([24]; read-out: pTGI (converted)): 2.04 µM
Activity [25]: 1%
GI50 [26]: 0.0302 µM
LC50 [26]: > 100 µM
TGI ([26]; read-out: pTGI (converted)): 1.45 µM
GI50 [27]: 0.0776 µM
LC50 [27]: 75.9 µM
TGI ([27]; read-out: pTGI (converted)): 2.14 µM
GI50 [28]: 0.01 µM
LC50 [28]: 75.9 µM
TGI ([28]; read-out: pTGI (converted)): 2.04 µM
GI50 [29]: 0.0309 µM
LC50 (50% net cell death) [29]: 3.89 µM
TGI ([29]; read-out: pTGI (converted)): 1.23 µM
GI50 [30]: 0.513 µM
CC50 [30, 36]: 6.61 µM
TGI ([30]; read-out: pTGI (converted)): 2.45 µM
GI50 [31]: 0.0513 µM
CC50 [31, 36]: > 100 µM
TGI ([31]; read-out: pTGI (converted)): 2.69 µM
GI50 [32]: 0.0479 µM
LC50 [32]: > 100 µM
TGI ([32]; read-out: pTGI (converted)): 4.57 µM
GI50 [33]: 0.15 µM
GI50 [34]: 0.02 µM
GI50 [35]: 0.02 µM
